This is an account of results in ChEMBL document CHEMBL1124362, “Synthesis of methotrexate-antibody conjugates by regiospecific coupling and assessment of drug and antitumor activities” (J Med Chem, 1989).

In brackets after ≈: the same amount, converted by molar mass.

One assay deals with T1, Dihydrofolate reductase (Bos taurus, UniProt P00376).
T1 sequence (P00376 whole entry): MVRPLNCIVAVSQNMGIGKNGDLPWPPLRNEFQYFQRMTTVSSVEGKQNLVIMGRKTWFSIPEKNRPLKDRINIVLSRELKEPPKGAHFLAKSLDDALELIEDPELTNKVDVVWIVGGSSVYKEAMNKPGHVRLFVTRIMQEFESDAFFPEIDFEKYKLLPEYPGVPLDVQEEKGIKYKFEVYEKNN
Briefly: Concentration required for inhibition of beef liver dihydrofolate reductase.

The subject of assay [1] is CAKI-1. Briefly: Inhibition of colony formation of Caki-1 cells by MTX. It counts as functional, cell-based. The settings on record: Homo sapiens. The method in brief:
(§1)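 Single-cell suspensions (>99% trypan blue-excluding) of M21 melanoma or Caki-1 renal carcinoma cells, 1 × 10⁶ cells/mL in McCoy's medium with 15% dialyzed FCS, exposed 6 h at 37 °C to agent, washed three times, plated in 0.3% agar over 0.5% agar base (10⁴ cells/plate). Incubated at 37 °C, 5% CO₂. Colonies >30 cells counted visually at 14 days, three plates per concentration.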

Assay [2] has as its system CAKI-1. As to the kind of experiment: Inhibition of colony formation of Caki-1 cells by amide-linked conjugate (regiospecific coupling) of MTX and Dal K-20. It is filed as functional, cell-based. Conditions: Homo sapiens. The gist of the method:
as §1

Assay [3] concerns CAKI-1. As to the kind of experiment: Inhibition of colony formation of Caki-1 cells by amide-linked conjugate of MTX and Dal K-20. It is filed as functional, cell-based. The settings on record: Homo sapiens. The gist of the method:
as §1

Assay [4] relates to CAKI-1. Briefly: Inhibition of colony formation of Caki-1 cells by hydrazone-linked conjugate (regiospecific coupling) of MTX and Dal K-20. It counts as functional, cell-based. The settings on record: Homo sapiens. The gist of the method:
as §1

Assay [5] relates to CAKI-1. Briefly: Inhibition of colony formation of Caki-1 cells by hydrazone-linked conjugate of MTX and Dal K-20. The settings on record: Homo sapiens. It counts as functional, cell-based. The gist of the method: as §1
The test system of assay [6] is M21. As to the kind of experiment: Colony count at 15 ug/mL of amide-linked conjugate of MTX and Dal K-20 in melanoma M21 cells. The settings on record: Homo sapiens.
Assay [7] has as its system M21. As to the kind of experiment: Colony count at 10 ug/mL of amide-linked conjugate of MTX and Dal K-20 in melanoma M21 cells. Conditions: Homo sapiens.
Assay [8] has as its system M21. As to the kind of experiment: Colony count at 20 ug/mL of amide-linked conjugate of MTX and Dal K-20 in melanoma M21 cells. Conditions: Homo sapiens.
The test system of assay [9] is M21. As to the kind of experiment: Colony count at 20 ug/mL of hydrazone-linked conjugate of MTX and Dal K-20 in melanoma M21 cells. Conditions: Homo sapiens.
For assay [10], the system named is M21. Briefly: Colony count at 10 ug/mL of hydrazone-linked conjugate of MTX and Dal K-20 in melanoma M21 cells. Conditions: Homo sapiens.
For assay [11], the system named is M21. As to the kind of experiment: Colony count at 15 ug/mL of hydrazone-linked conjugate of MTX and Dal K-20 in melanoma M21 cells. The settings on record: Homo sapiens.
The test system of assay [12] is M21. Briefly: Colony count at 15 ug/mL of amide-linked conjugate (regiospecific coupling) of MTX and Dal K-20 in melanoma M21 cells. Conditions: Homo sapiens.
For assay [13], the system named is M21. Briefly: Colony count at 20 ug/mL of amide-linked conjugate (regiospecific coupling) of MTX and Dal K-20 in melanoma M21 cells. The settings on record: Homo sapiens.
In assay [14] the test system is M21. Briefly: Colony count at 10 ug/mL of amide-linked conjugate (regiospecific coupling) of MTX and Dal K-20 in melanoma M21 cells. Conditions: Homo sapiens.
In assay [15] the test system is M21. Briefly: Colony count at 15 ug/mL of hydrazone-linked conjugate (regiospecific coupling) of MTX and Dal K-20 in melanoma M21 cells. Conditions: Homo sapiens.
Assay [16] concerns M21. Briefly: Colony count at 20 ug/mL of hydrazone-linked conjugate (regiospecific coupling) of MTX and Dal K-20 in melanoma M21 cells. The settings on record: Homo sapiens.
For assay [17], the system named is M21. As to the kind of experiment: Colony count at 10 ug/mL of hydrazone-linked conjugate (regiospecific coupling) of MTX and Dal K-20 in melanoma M21 cells. Conditions: Homo sapiens.

Usually IC50 stands for the concentration that inhibits the measured activity by half. Regarding `CN(Cc1cnc2nc(N)nc(N)c2n1)c1ccc(C(=O)NC(CCC(=O)NN)C(=O)NN)cc1` (stereo unspecified), it took 37.9 µM to reach half-maximal inhibition on Dihydrofolate reductase (IC50).
At Dihydrofolate reductase, `CN(Cc1cnc2nc(N)nc(N)c2n1)c1ccc(C(=O)NC(CCC(=O)NN)C(=O)OC(C)(C)C)cc1` (stereo unspecified) showed a half-inhibitory concentration (IC50) of 41.2 µM. The IC50 values of the last two compounds are within 1.5-fold of each other.
The same measure, in the same setting: the value for `CN(Cc1cnc2nc(N)nc(N)c2n1)c1ccc(C(=O)NC(CCC(=O)NN)C(=O)O)cc1` (stereo unspecified) was 30.7 µM; that for `COC(=O)CCC(NC(=O)c1ccc(N(C)Cc2cnc3nc(N)nc(N)c3n2)cc1)C(=O)O` (stereo unspecified) was 25.4 µM.
For `CN(Cc1cnc2nc(N)nc(N)c2n1)c1ccc(C(=O)N[C@@H](CCC(=O)O)C(=O)O)cc1` [METHOTREXATE], the concentration for half-maximal inhibition (IC50) with CAKI-1 [1] was found to be 25 µg/mL (≈ 55 µM); in the assay with CAKI-1 [2] it was 3.3 µg/mL (≈ 7.26 µM); in the assay on CAKI-1 [3], 4.5 µg/mL (≈ 9.9 µM); with CAKI-1 [4], 3 µg/mL (≈ 6.6 µM); in the assay on CAKI-1 [5], 3.4 µg/mL (≈ 7.48 µM). Also, the colony count in the assay on M21 [6] was determined as 117 colonies/plate; in the assay with M21 [7], 109 colonies/plate; in the assay with M21 [8] it was 119 colonies/plate; with M21 [9], 108 colonies/plate; with M21 [10], 112 colonies/plate; in the assay with M21 [11], 109 colonies/plate. The colony count came out at 118 colonies/plate in the assay on M21 [12]; 112 colonies/plate with M21 [13]; 115 colonies/plate in the assay with M21 [14]; 121 colonies/plate in the assay with M21 [15]; 115 colonies/plate in the assay on M21 [16]; 120 colonies/plate with M21 [17].
